# Measurements pooled from the literature.
# BRD4 BD1: Bromodomain-containing protein 4, BD1 (BRD4, Homo sapiens, UniProt O60885)
# BRD4 BD2: Bromodomain-containing protein 4, BD2 (BRD4, Homo sapiens, UniProt O60885)
SMILES,target,read-out,technique,tested at,endpoint,value
Cc1cnc(Nc2ccc(OCCN3CCCC3)cc2)nc1Nc1cccc(S(=O)(=O)NC(C)(C)C)c1,BRD4 BD1,thermal stability,DSF,10 µM,ΔTm,3.8 °C
CC(C)(C)c1cc(NC(=O)Nc2ccc(-c3cn4c(n3)sc3cc(OCCN5CCOCC5)ccc34)cc2)no1,BRD4 BD1,thermal stability,DSF,100 µM,ΔTm,< 1 °C
CN(C)CCN1CCN(c2nc(NCc3cccc(Cl)c3)c3cc(-c4ccc(=O)n(C)c4)ccc3n2)CC1,BRD4 BD2,thermal stability,DSF,250 µM,ΔTm,11 °C
C[S+]([O-])c1ccc(-c2nc(-c3ccncc3)c(-c3ccc(F)cc3)[nH]2)cc1 (stereo not drawn),BRD4 BD1,thermal stability,DSF,10 µM,ΔTm,1.32 °C
COc1cc(C(=O)N2CCC(N3CCN(C)CC3)CC2)ccc1Nc1ncc2c(n1)N(C)c1ccccc1C(=O)N2C,BRD4 BD1,thermal stability,DSF,10 µM,ΔTm,2.1 °C
Cc1cc2c(NC(=O)c3cccc(C(=O)O)c3)cccc2nn1,BRD4 BD1,thermal stability,DSF,100 µM,ΔTm,1.4 °C
CC(C)[C@@H]1NC(=O)[C@@H]2CCCN2C(=O)[C@H](Cc2ccccc2)NC(=O)CSC[C@@H](C(=O)N[C@@H](Cc2ccc(O)cc2)C(N)=O)NC(=O)[C@H](Cc2c[nH]c3ccccc23)NC(=O)[C@H](CCCCN)NC(=O)[C@H](Cc2ccccc2)N(C)C(=O)[C@H](Cc2ccccc2)NC1=O,BRD4 BD1,thermal stability,DSF,100 µM,ΔTm,-0.52 °C
NS(=O)(=O)c1ccc(Nc2nc(-c3ccc(F)cc3)c3ccccc3n2)cc1,BRD4 BD2,binding,competition with immobilised ligand,1 µM,remaining binding,4%
Cn1cc(C(=O)Nc2cccc(C(=O)O)c2)ccc1=O,BRD4 BD1,thermal stability,DSF,100 µM,ΔTm,0.9 °C
